As a reminder, the Ki is a dissociation constant, usually derived from enzyme kinetics or from competition with a known ligand. A high value points to weaker binding. One may read the AUC as concentration integrated over time. A high value points to high exposure. Usually Tmax stands for the time from dosing to the highest level. In general, Cmax refers to the highest concentration seen after dosing.

Data set [1] addresses D(2) dopamine receptor (Homo sapiens, UniProt P14416). As to the kind of experiment: Displacement of [3H]methylspiperon from dopamine D2 receptor expressed in mouse LTK cells by scintillation counting. Type of data set: cell-based. A general note: In a radioligand displacement assay an active substance lowers the binding of a labelled ligand.
Data set [2] concerns the target D(1A) dopamine receptor (Homo sapiens, UniProt P21728). As to the kind of experiment: Displacement of [3H]SCh23390 from dopamine D1 receptor expressed in mouse LTK cells by scintillation counting. Type of data set: cell-based.
Data set [3] has as its target D(1B) dopamine receptor (Homo sapiens, UniProt P21918). Nature of the data set: Displacement of radioligand from dopamine D5 receptor expressed in mouse LTK cells by scintillation counting. Type of data set: cell-based. The essentials: (§1)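 Ki came from equilibrium radioligand binding. Bound and free radioligand were separated by rapid filtration, and bound counts were measured by liquid scintillation. Standard error was 10%, and assay-to-assay variability was under twofold.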

In data set [4] the test system is Rattus norvegicus. Nature of the data set: AUC (0 to 6 hrs) in Sprague-Dawley rat at 10 mg/kg, po. In kind it is ADME, organism-based, Plasma. Also noted: time < 6 hr, dose 10 mg/kg, route oral. Conditions: in vivo. The essentials:
(§2)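 Two male Sprague–Dawley rats received 10 mg/kg orally under a cassette-accelerated rapid rat protocol. Blood was sampled at several time points, and values came from pooled samples. […] Individual plasma levels were generally within ±25% of the average.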

The target of data set [5] is T1, D(4) dopamine receptor (Homo sapiens, UniProt P21917).
T1 sequence (P21917 whole entry): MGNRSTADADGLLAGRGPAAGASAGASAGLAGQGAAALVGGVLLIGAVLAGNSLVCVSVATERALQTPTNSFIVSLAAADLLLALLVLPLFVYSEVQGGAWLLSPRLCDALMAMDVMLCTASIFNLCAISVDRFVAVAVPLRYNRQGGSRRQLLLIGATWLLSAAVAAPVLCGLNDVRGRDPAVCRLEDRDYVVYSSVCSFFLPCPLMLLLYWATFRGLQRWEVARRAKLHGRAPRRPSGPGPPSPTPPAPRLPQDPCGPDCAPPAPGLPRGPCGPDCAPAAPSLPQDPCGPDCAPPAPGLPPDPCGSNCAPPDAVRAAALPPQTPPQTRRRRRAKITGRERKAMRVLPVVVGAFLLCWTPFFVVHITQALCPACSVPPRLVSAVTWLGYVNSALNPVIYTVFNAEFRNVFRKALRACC
Nature of the data set: Displacement of radioligand from dopamine D4 receptor expressed in mouse LTK cells by scintillation counting. Type of data set: cell-based. The essentials:
as §1

Data set [6] is described as follows: Tmax in Sprague-Dawley rat at 10 mg/kg, po. In kind it is ADME, organism-based. Further details: dose 10 mg/kg, route oral. The settings on record: in vivo. The essentials: as §2
Data set [7] in a line: Cmax in Sprague-Dawley rat at 10 mg/kg, po. In kind it is ADME, organism-based. Also noted: dose 10 mg/kg, route oral. Conditions: in vivo. The essentials: as §2

D(1A) dopamine receptor, sequence (P21728 whole entry): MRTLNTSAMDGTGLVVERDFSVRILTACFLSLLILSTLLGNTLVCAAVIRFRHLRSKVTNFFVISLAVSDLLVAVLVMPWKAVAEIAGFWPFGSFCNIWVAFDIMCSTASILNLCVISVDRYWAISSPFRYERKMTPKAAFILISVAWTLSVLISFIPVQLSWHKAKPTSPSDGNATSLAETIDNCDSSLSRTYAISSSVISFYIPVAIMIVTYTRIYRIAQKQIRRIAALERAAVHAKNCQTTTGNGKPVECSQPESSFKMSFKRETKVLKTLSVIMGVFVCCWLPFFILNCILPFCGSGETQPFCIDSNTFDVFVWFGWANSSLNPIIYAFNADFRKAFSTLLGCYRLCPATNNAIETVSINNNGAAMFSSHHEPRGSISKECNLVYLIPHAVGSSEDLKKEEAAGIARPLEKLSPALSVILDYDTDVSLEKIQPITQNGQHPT
D(2) dopamine receptor, sequence (P14416 whole entry): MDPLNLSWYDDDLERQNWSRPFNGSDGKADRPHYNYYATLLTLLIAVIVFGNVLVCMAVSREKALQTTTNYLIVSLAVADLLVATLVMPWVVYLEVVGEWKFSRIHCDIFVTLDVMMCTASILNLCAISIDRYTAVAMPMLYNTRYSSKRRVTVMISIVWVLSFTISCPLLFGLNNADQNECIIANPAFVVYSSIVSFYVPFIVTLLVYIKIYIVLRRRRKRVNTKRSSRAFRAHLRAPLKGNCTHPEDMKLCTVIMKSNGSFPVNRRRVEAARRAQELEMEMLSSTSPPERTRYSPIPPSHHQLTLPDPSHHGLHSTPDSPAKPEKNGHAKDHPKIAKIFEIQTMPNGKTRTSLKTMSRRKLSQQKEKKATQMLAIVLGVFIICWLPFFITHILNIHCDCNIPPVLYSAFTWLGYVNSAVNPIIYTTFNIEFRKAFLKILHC
D(1B) dopamine receptor, sequence (P21918 whole entry): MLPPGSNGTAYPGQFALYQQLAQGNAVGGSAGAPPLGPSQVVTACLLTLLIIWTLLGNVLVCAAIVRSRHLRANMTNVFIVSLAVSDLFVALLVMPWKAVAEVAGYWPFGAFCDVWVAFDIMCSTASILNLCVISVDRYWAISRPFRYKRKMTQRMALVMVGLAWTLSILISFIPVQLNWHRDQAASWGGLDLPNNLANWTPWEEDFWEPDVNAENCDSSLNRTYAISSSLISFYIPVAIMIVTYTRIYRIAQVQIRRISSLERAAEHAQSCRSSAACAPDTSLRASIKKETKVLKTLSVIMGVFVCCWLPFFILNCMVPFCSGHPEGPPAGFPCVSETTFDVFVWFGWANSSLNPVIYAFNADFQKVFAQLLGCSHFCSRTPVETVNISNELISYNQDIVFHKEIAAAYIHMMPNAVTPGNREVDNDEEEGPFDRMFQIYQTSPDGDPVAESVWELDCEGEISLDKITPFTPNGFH

For the molecule `CN1CCc2cc(Cl)c(O)cc2[C@H]2c3cccc(-c4cc(F)cc(F)c4)c3CC[C@@H]21`, the inhibition constant Ki in data set [1] stood at 312 nM; in data set [2], 0.9 nM.

As to `CN(C)c1ccc(-c2cccc3c2CC[C@H]2[C@H]3c3cc(O)c(Cl)cc3CCN2C)cc1`, the inhibitory constant (Ki) in data set [1] came to 12 nM; in data set [2], 0.7 nM.

For the molecule `CN1CCc2cc(Cl)c(O)cc2[C@H]2c3cccc(-c4ccc5[nH]ccc5c4)c3CC[C@@H]21`, the inhibition constant (Ki) was determined as 51 nM in data set [1] and 0.6 nM in data set [2].

For the molecule `CN1CCc2cc(Cl)c(O)cc2[C@H]2c3cccc(-c4cccs4)c3CC[C@@H]21`, the Ki in data set [3] stood at 1.9 nM; in data set [5] it was 10000 nM; in data set [1] it was 93 nM. For the same molecule, in data set [4], the AUC was 353 µg·h/mL. The Tmax in data set [6] was 2 h. This molecule also returned a Cmax in data set [7] of 90 ng/mL.

Regarding `CN1CCc2cc(Cl)c(O)cc2[C@H]2c3cccc(-c4cccc(F)c4)c3CC[C@@H]21`, the results for the Ki in data set [1] and in data set [2] were 223 nM and 0.4 nM, respectively.

Consider `CN1CCc2cc(Cl)c(O)cc2[C@H]2c3cccc(-c4cccc(C#N)c4)c3CC[C@@H]21`, for which the Ki in data set [3] turned out to be 3.4 nM; in data set [5], 10000 nM; in data set [1], 584 nM; in data set [2] it was 0.6 nM.

As to `COC(=O)c1cccc2c1CC[C@H]1[C@H]2c2cc(O)c(Cl)cc2CCN1C`, the Ki in data set [3] is 3.7 nM; in data set [5] it was 4830 nM; in data set [1], 923 nM; in data set [2], 2.3 nM.

With `CN1CCc2cc(Cl)c(O)cc2[C@H]2c3cccc(C(=O)O)c3CC[C@@H]21`, the Ki in data set [1] came out at 420 nM; in data set [2], 38 nM.

Regarding `CN1CCc2cc(Cl)c(O)cc2[C@H]2c3cccc(N4CCCC4=O)c3CC[C@@H]21`, the Ki is 26.9 nM in data set [3], 10000 nM in data set [5], 1370 nM in data set [1] and 3.1 nM in data set [2].

On to `CN1CCc2cc(Cl)c(O)cc2[C@H]2c3cccc(CO)c3CC[C@@H]21`, for which the Ki amounted to 7.4 nM in data set [3], 6280 nM in data set [5], 1650 nM in data set [1] and 2 nM in data set [2].

`CO/N=C/c1cccc2c1CC[C@H]1[C@H]2c2cc(O)c(Cl)cc2CCN1C`: the Ki in data set [3] was determined as 22 nM; in data set [5], 7510 nM; in data set [1] it was 483 nM; in data set [2], 4.4 nM.

On to `CN1CCc2cc(Cl)c(O)cc2[C@H]2c3cccc(/C=N/OCc4ccccc4)c3CC[C@@H]21`, for which the inhibition constant (Ki) in data set [3] amounted to 2.5 nM; in data set [5], 8340 nM; in data set [1] it was 69 nM; in data set [2], 0.2 nM.

As to `CN1CCc2cc(Cl)c(O)cc2[C@H]2c3cccc(-c4ccccc4)c3CC[C@@H]21`, the affinity in data set [1] corresponds to a Ki of 79 nM.

Turning to `CN1CCc2cc(Cl)c(O)cc2[C@H]2c3cccc(Br)c3CC[C@@H]21`, the Ki in data set [3] stood at 7.5 nM; in data set [5], 10000 nM; in data set [1] it was 1690 nM; in data set [2] it was 3 nM.

For `COc1ccc(-c2cccc3c2CC[C@H]2[C@H]3c3cc(O)c(Cl)cc3CCN2C)cc1`, the Ki worked out at 6.2 nM in data set [3], 10000 nM in data set [5], 550 nM in data set [1] and 0.7 nM in data set [2]. In data set [4], the AUC worked out at 76 µg·h/mL. The Tmax in data set [6] amounted to 2 h. This molecule displayed a Cmax in data set [7] of 18 ng/mL.

For the molecule `CN1CCc2cc(Cl)c(O)cc2[C@H]2c3cccc(C#N)c3CC[C@@H]21`, the inhibition constant (Ki) was found to be 89 nM in data set [3], 10000 nM in data set [5], 1330 nM in data set [1] and 2.8 nM in data set [2].

On to `CN1CCc2cc(Cl)c(O)cc2[C@H]2c3cccc(-c4ccc(CO)cc4)c3CC[C@@H]21`, for which the inhibitory constant (Ki) in data set [1] was 89 nM; in data set [2] it was 0.7 nM.

For the molecule `CN1CCc2cc(Cl)c(O)cc2[C@H]2c3cccc(O)c3CC[C@@H]21`, the inhibition constant Ki worked out at 1.4 nM in data set [3], 3990 nM in data set [5] and 440 nM in data set [1].

Turning to `CN1CCc2cc(Cl)c(O)cc2[C@H]2c3cccc(C=O)c3CC[C@@H]21`, the inhibition constant (Ki) in data set [3] worked out at 3.3 nM; in data set [5], 5970 nM; in data set [1] it was 1370 nM; in data set [2], 2.6 nM.

In the case of `CN1CCc2cc(Cl)c(O)cc2[C@H]2c3cccc(-c4cccc(OC(F)(F)F)c4)c3CC[C@H]21`, the inhibition constant (Ki) in data set [1] came to 1610 nM; in data set [2], 2.3 nM.

Turning to `CCO/N=C/c1cccc2c1CC[C@H]1[C@H]2c2cc(O)c(Cl)cc2CCN1C`, the inhibition constant Ki in data set [3] amounted to 10 nM; in data set [5], 5890 nM; in data set [1], 217 nM; in data set [2], 1.8 nM.

Regarding `CN1CCc2cc(Cl)c(O)cc2[C@H]2c3cccc(/C=N/O)c3CC[C@@H]21`, the Ki in data set [3] worked out at 3.3 nM; in data set [5], 4370 nM; in data set [1], 882 nM; in data set [2], 1.6 nM.

With `CN1CCc2cc(Cl)c(O)cc2[C@H]2c3cccc(-c4ccncc4)c3CC[C@@H]21`, the values for the inhibitory constant (Ki) in data set [3], in data set [5] and in data set [1] were 10.5 nM, 5060 nM and 756 nM, respectively. In addition, the AUC in data set [4] worked out at 75 µg·h/mL. Also, in data set [6], the time to peak (Tmax) stood at 0.5 h. The same molecule displayed a maximum concentration (Cmax) in data set [7] of 43 ng/mL.

As for `CN1CCc2cc(Cl)c(O)cc2[C@H]2c3cccc(-c4cccc([N+](=O)[O-])c4)c3CC[C@@H]21`, the Ki in data set [3] came out at 4.7 nM; in data set [5], 10000 nM; in data set [1], 618 nM; in data set [2], 0.6 nM.

For `CN1CCc2cc(Cl)c(O)cc2[C@H]2c3cccc(/C=N/Oc4ccccc4)c3CC[C@@H]21`, the Ki in data set [3] came out at 2.1 nM; in data set [5], 10000 nM; in data set [1], 124 nM; in data set [2] it was 1 nM.

As for `CN1CCc2cc(Cl)c(O)cc2[C@H]2c3ccccc3CC[C@@H]21` [ECOPIPAM], the values for the inhibitory constant (Ki) in data set [3] and in data set [5] were 2 nM and 5520 nM, respectively. Further, in data set [4], the AUC is 156 µg·h/mL.

The record behind these values is ChEMBL document CHEMBL1156846, “Remote functionalization of SCH 39166: discovery of potent and selective benzazepine dopamine D1 receptor antagonists” (Bioorg Med Chem Lett, 2010).
